Experiment [1] is described as follows: Inhibition of Escherichia coli PDHc-E1 expressed in Escherichia coli TB1 using sodium pyruvate as substrate and ThDP after 3 mins by 2,6-DCPIP based microplate reader method. In short, it runs like this: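 The enzyme (7.1 µM) was preincubated 3 min at 37 °C with varied inhibitor in 50 mM K3PO4 pH 7.2, 2.0 mM pyruvate and 0.8 mM 2,6-DCPIP. ThDP (0–200 µM) started the reaction, read as A600 decrease. IC50 came from a Hill fit of initial rates.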

Experiment [2] is described as follows: Antibacterial activity against Synechocystis sp. PCC 6803. It counts as functional.
Experiment [3] in a line: Antibacterial activity against Synechocystis sp. PCC 6803 at 10 uM. It counts as functional.
The subject of the next experiment is Alternaria solani. As to the kind of experiment: Antifungal activity against Alternaria solani at 100 ug/ml. It counts as functional.
The test system of another experiment is Rhizoctonia solani. As to the kind of experiment: Antifungal activity against Rhizoctonia solani at 100 ug/ml. It counts as functional.
In a further experiment the test system is Botrytis cinerea. In words: Antifungal activity against Botrytis cinerea at 100 ug/ml. It counts as functional.
Experiment [4] deals with Colletotrichum orbiculare. In words: Antifungal activity against Colletotrichum orbiculare at 100 ug/ml. It counts as functional.
Experiment [5] relates to Escherichia coli. As to the kind of experiment: Inhibition of Escherichia coli PDHc-E1 expressed in Escherichia coli TB1 at 100 uM using sodium pyruvate as substrate after 3 mins by 2,6-DCPIP based microplate reader method.
Experiment [6] concerns the target T1, Pyruvate dehydrogenase E1 component subunit alpha, somatic form, mitochondrial (Sus scrofa) (UniProt P29804).
T1 sequence (whole entry): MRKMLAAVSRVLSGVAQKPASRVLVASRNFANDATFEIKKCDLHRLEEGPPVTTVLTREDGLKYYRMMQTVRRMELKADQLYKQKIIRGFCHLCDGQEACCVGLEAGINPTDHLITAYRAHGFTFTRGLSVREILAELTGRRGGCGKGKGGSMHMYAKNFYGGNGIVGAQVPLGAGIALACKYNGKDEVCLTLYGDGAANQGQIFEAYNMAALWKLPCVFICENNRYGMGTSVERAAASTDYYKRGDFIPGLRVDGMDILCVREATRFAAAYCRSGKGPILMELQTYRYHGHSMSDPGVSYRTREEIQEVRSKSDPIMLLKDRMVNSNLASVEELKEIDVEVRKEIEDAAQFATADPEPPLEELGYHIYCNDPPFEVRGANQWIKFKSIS
In words: Inhibition of pig heart PDHc-E1 using sodium pyruvate as substrate at 100 uM after 3 mins by 2,6-DCPIP based microplate reader method.

Experiment [7] can be described thus: Inhibition of Escherichia coli PDHc-E1 E571A mutant expressed in Escherichia coli TB1 using sodium pyruvate as substrate and ThDP after 3 mins by 2,6-DCPIP based microplate reader method. In short, it runs like this:
(§1)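 Point mutants were made by PCR mutagenesis on a pMAL-c2x-PDHc-E1 template, DpnI-digested and passed through DH5α. […] Assays used 7.1 µM enzyme, 50 mM K3PO4 pH 7.2, 2.0 mM pyruvate and 0.8 mM DCPIP, with 3 min preincubation at 37 °C and ThDP (0–200 µM) start. A600 was read and IC50 taken by Hill fit.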

A short description of experiment [8]: Inhibition of Escherichia coli PDHc-E1 V192A mutant expressed in Escherichia coli TB1 using sodium pyruvate as substrate and ThDP after 3 mins by 2,6-DCPIP based microplate reader method. The essentials:
as §1

Experiment [9] in a line: Inhibition of Escherichia coli PDHc-E1 M194A mutant expressed in Escherichia coli TB1 using sodium pyruvate as substrate and ThDP after 3 mins by 2,6-DCPIP based microplate reader method. The essentials:
as §1

Experiment [10] is described as follows: Inhibition of Escherichia coli PDHc-E1 F602A mutant expressed in Escherichia coli TB1 using sodium pyruvate as substrate and ThDP after 3 mins by 2,6-DCPIP based microplate reader method. The essentials:
as §1

Experiment [11] can be described thus: Inhibition of Escherichia coli PDHc-E1 E522A mutant expressed in Escherichia coli TB1 using sodium pyruvate as substrate and ThDP after 3 mins by 2,6-DCPIP based microplate reader method. In short, it runs like this: as §1
Experiment [12] can be described thus: Inhibition of Escherichia coli TB1 PDHc-E1 H106A mutant expressed in Escherichia coli TB1 using sodium pyruvate as substrate and ThDP after 3 mins by 2,6-DCPIP based microplate reader method. The essentials: as §1
A short description of experiment [13]: Inhibition of Escherichia coli TB1 PDHc-E1 K392A mutant expressed in Escherichia coli TB1 using sodium pyruvate as substrate and ThDP after 3 mins by 2,6-DCPIP based microplate reader method. The essentials:
as §1

For experiment [14], the system named is Escherichia coli. In words: Selectivity index, ratio of IC50 for Escherichia coli PDHc-E1 K392A mutant to IC50 for Escherichia coli WT PDHc-E1.
The test system of experiment [15] is Escherichia coli. As to the kind of experiment: Selectivity index, ratio of IC50 for Escherichia coli PDHc-E1 H106A mutant to IC50 for Escherichia coli WT PDHc-E1.

In general, IC50 refers to the midpoint of a concentration-inhibition curve. A high value points to lower potency. The term EC50 denotes the concentration needed to bring the measured effect to its halfway point. Higher therefore signals a less potent agent. The inhibition is the change of the read-out against control, counted positive when it falls. High values mean a strong effect, low ones a weak effect. In the case of `CNc1nc(C(F)(F)F)c(-c2nnc(SCc3cn(Cc4cnc(C)nc4N)nn3)o2)s1`, the IC50 turned out to be 0.97 µM in experiment [1]; 5.02 µM in experiment [7]; 33.2 µM in experiment [8]; 19.1 µM in experiment [9]; 5.08 µM in experiment [10]; 10.8 µM in experiment [11]. The IC50 in experiment [12] was 11.6 µM; in experiment [13], 20.4 µM. Also, the EC50 in experiment [2] is 0.83 µM. In experiment [3], this compound came in with an inhibition at 10 µM of 90%. Besides, the inhibition at 100 µg/mL with Alternaria solani is 41%; in the experiment with Rhizoctonia solani it was 14%; in the experiment with Botrytis cinerea, 50%; in experiment [4], 36%. Moreover, the inhibition in the experiment on Escherichia coli [5] was found to be 100%; in experiment [6] it was 26.1%. Further, the Ratio IC50 is 20 with Escherichia coli [14] and 11 with Escherichia coli [15].

The record behind these values is ChEMBL document CHEMBL3774346, “Rational design, synthesis and biological evaluation of 1,3,4-oxadiazole pyrimidine derivatives as novel pyruvate dehydrogenase complex E1 inhibitors” (Bioorg Med Chem, 2016).
